In ChEMBL document CHEMBL3627671, “Novel derivatives of nitro-substituted salicylic acids: Synthesis, antimicrobial activity and cytotoxicity” (Bioorg Med Chem, 2015):
In brackets after ≈: the same amount, converted by molar mass.

Legend:
Type in all cases: functional
Mycobacterium kansasii [1] = assay: Antimycobacterial activity against Mycobacterium kansasii 235/80 after 21 days; settings: 235/80, 504 h
How it was run: (§1)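 Šula's semisynthetic medium micromethod at 37 °C, read after 7, 14 and 21 days. The 1.0 McFarland suspension was diluted 10^-4. MIC determined. 6509/96 is a clinical isolate.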

[2] = tested on: Staphylococcus epidermidis; assay: Antibacterial activity against Staphylococcus epidermidis H 6966/08 after 48 hrs by microdilution broth method; settings: H 6966/08, 48 h
How it was run: (§2)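 Mueller-Hinton broth microdilution (modified M07-A07), pH 7.4 (±0.2). Compounds dissolved in DMSO, tested at final 500 to 0.49 µmol/L. Inoculum in sterile water matched to 0.5 McFarland. Incubated in the dark, humid atmosphere, 35 °C, read at 24 and 48 h visually and at 540 nm. MIC taken as ≥95% growth reduction (IC95) versus control.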

Aspergillus fumigatus [3] = assay: Antifungal activity against Aspergillus fumigatus 231 after 48 hrs by microdilution broth method; settings: Aspergillus fumigatus, 231, 48 h
How it was run: (§3)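 CLSI M27-A3 broth microdilution in RPMI 1640 with glutamine, buffered to pH 7.0 with MOPS; DMSO diluent. Yeast inoculum 5 × 10^3 ± 0.2 CFU/mL. Moulds grown on Sabouraud agar 3–10 days before spore harvest, final inoculum 0.5-5 × 10^4 CFU/mL, checked in a Bürker chamber. Incubated dark, humid, 35 °C, read at 24 and 48 h visually and at 540 nm. MIC taken as ≥80% (yeasts) or ≥50% (filamentous) growth reduction versus control.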

Nakaseomyces glabratus [4] = assay: Antifungal activity against Candida glabrata 20/I after 48 hrs by microdilution broth method; how it was run: as §3
Klebsiella pneumoniae [5] = assay: Antibacterial activity against ESBL-positive Klebsiella pneumoniae J 14368/08 after 24 hrs by microdilution broth method; settings: J 14368/08, 24 h; how it was run: as §2
Mycobacterium avium [6] = assay: Antimycobacterial activity against Mycobacterium avium 330/80 after 14 days; settings: 330/80, 336 h
Trichosporon asahii [7] = assay: Antifungal activity against Trichosporon asahii 1188 after 24 hrs by microdilution broth method; settings: Trichosporon asahii, 1188, 24 h; how it was run: as §3
[8] = tested on: Staphylococcus epidermidis; assay: Antibacterial activity against Staphylococcus epidermidis H 6966/08 after 24 hrs by microdilution broth method; settings: H 6966/08, 24 h; how it was run: as §2
Mycobacterium kansasii [9] = assay: Antimycobacterial activity against Mycobacterium kansasii 235/80 after 7 days; settings: 235/80, 168 h; how it was run: as §1
Staphylococcus aureus [10] = assay: Antibacterial activity against Staphylococcus aureus CCM 4516/08 after 48 hrs by microdilution broth method; settings: CCM 4516/08, 48 h
Enterococcus sp. [11] = assay: Antibacterial activity against Enterococcus sp. J 14365/08 after 48 hrs by microdilution broth method; settings: J 14365/08, 48 h; how it was run: as §2
Aspergillus fumigatus [12] = assay: Antifungal activity against Aspergillus fumigatus 231 after 24 hrs by microdilution broth method; settings: Aspergillus fumigatus, 231, 24 h; how it was run: as §3
Staphylococcus aureus [13] = assay: Antibacterial activity against Staphylococcus aureus CCM 4516/08 after 24 hrs by microdilution broth method; settings: CCM 4516/08, 24 h
[14] = tested on: Trichophyton mentagrophytes; assay: Antifungal activity against Trichophyton mentagrophytes 445 after 24 hrs by microdilution broth method; settings: Trichophyton mentagrophytes, 445, 24 h
Pseudomonas aeruginosa [15] = assay: Antibacterial activity against Pseudomonas aeruginosa CCM 1961 after 48 hrs by microdilution broth method; settings: CCM 1961, 48 h; how it was run: as §2
Pichia kudriavzevii [16] = assay: Antifungal activity against Candida krusei E28 after 48 hrs by microdilution broth method; settings: E28, 48 h; how it was run: as §3
Klebsiella pneumoniae [17] = assay: Antibacterial activity against ESBL-positive Klebsiella pneumoniae J 14368/08 after 48 hrs by microdilution broth method; settings: J 14368/08, 48 h; how it was run: as §2
Candida tropicalis [18] = assay: Antifungal activity against Candida tropicalis 156 after 48 hrs by microdilution broth method; settings: Candida tropicalis, 156, 48 h; how it was run: as §3
Mycobacterium kansasii [19] = assay: Antimycobacterial activity against Mycobacterium kansasii 6509/96 after 7 days; settings: 6509/96, 168 h; how it was run: as §1
Enterococcus sp. [20] = assay: Antibacterial activity against Enterococcus sp. J 14365/08 after 24 hrs by microdilution broth method; settings: J 14365/08, 24 h; how it was run: as §2
Mycobacterium kansasii [21] = assay: Antimycobacterial activity against Mycobacterium kansasii 6509/96 after 21 days; settings: 6509/96, 504 h; how it was run: as §1
Trichosporon asahii [22] = assay: Antifungal activity against Trichosporon asahii 1188 after 48 hrs by microdilution broth method; settings: Trichosporon asahii, 1188, 48 h; how it was run: as §3
Lichtheimia corymbifera [23] = assay: Antifungal activity against Absidia corymbifera 272 after 24 hrs by microdilution broth method; settings: Lichtheimia corymbifera, 272, 24 h; how it was run: as §3
[24] = tested on: Mycobacterium tuberculosis; assay: Antimycobacterial activity against Mycobacterium tuberculosis H37Rv 331/88 after 14 days; settings: H37Rv 331/88, 336 h
Escherichia coli [25] = assay: Antibacterial activity against Escherichia coli CCM4517 after 48 hrs by microdilution broth method; settings: CCM4517, 48 h; how it was run: as §2
Escherichia coli [26] = assay: Antibacterial activity against Escherichia coli CCM4517 after 24 hrs by microdilution broth method; settings: CCM4517, 24 h; how it was run: as §2
Candida albicans [27] = assay: Antifungal activity against Candida albicans ATCC 44859 after 24 hrs by microdilution broth method; settings: ATCC 44859, 24 h; how it was run: as §3
Lichtheimia corymbifera [28] = assay: Antifungal activity against Absidia corymbifera 272 after 48 hrs by microdilution broth method; settings: Lichtheimia corymbifera, 272, 48 h; how it was run: as §3
Klebsiella pneumoniae [29] = assay: Antibacterial activity against Klebsiella pneumoniae D 11750/08 after 24 hrs by microdilution broth method; settings: D 11750/08, 24 h; how it was run: as §2
Pichia kudriavzevii [30] = assay: Antifungal activity against Candida krusei E28 after 24 hrs by microdilution broth method; settings: E28, 24 h; how it was run: as §3
Candida tropicalis [31] = assay: Antifungal activity against Candida tropicalis 156 after 24 hrs by microdilution broth method; settings: Candida tropicalis, 156, 24 h; how it was run: as §3
Mycobacterium kansasii [32] = assay: Antimycobacterial activity against Mycobacterium kansasii 235/80 after 14 days; settings: 235/80, 336 h; how it was run: as §1
Staphylococcus aureus [33] = assay: Antibacterial activity against methicillin-resistant Staphylococcus aureus H 5996/08 after 48 hrs by microdilution broth method; settings: H 5996/08, 48 h
[34] = tested on: Mycobacterium tuberculosis; assay: Antimycobacterial activity against Mycobacterium tuberculosis H37Rv 331/88 after 21 days; settings: H37Rv 331/88, 504 h
Klebsiella pneumoniae [35] = assay: Antibacterial activity against Klebsiella pneumoniae D 11750/08 after 48 hrs by microdilution broth method; settings: D 11750/08, 48 h; how it was run: as §2
Staphylococcus aureus [36] = assay: Antibacterial activity against methicillin-resistant Staphylococcus aureus H 5996/08 after 24 hrs by microdilution broth method; settings: H 5996/08, 24 h
Nakaseomyces glabratus [37] = assay: Antifungal activity against Candida glabrata 20/I after 24 hrs by microdilution broth method; how it was run: as §3
Mycobacterium avium [38] = assay: Antimycobacterial activity against Mycobacterium avium 330/80 after 21 days; settings: 330/80, 504 h
Mycobacterium kansasii [39] = assay: Antimycobacterial activity against Mycobacterium kansasii 6509/96 after 14 days; settings: 6509/96, 336 h; how it was run: as §1
[40] = tested on: Trichophyton mentagrophytes; assay: Antifungal activity against Trichophyton mentagrophytes 445 after 48 hrs by microdilution broth method; settings: Trichophyton mentagrophytes, 445, 48 h
Pseudomonas aeruginosa [41] = assay: Antibacterial activity against Pseudomonas aeruginosa CCM 1961 after 24 hrs by microdilution broth method; settings: CCM 1961, 24 h; how it was run: as §2
Candida albicans [42] = assay: Antifungal activity against Candida albicans ATCC 44859 after 48 hrs by microdilution broth method; settings: ATCC 44859, 48 h; how it was run: as §3

For O=C(Nc1cccc(I)c1)c1cc([N+](=O)[O-])ccc1O, the MIC (Mycobacterium kansasii [1]) was 62.5 µM (≈ 24 µg/mL), the MIC [2] was 31.2 µM (≈ 12 µg/mL) and the MIC (Aspergillus fumigatus [3]) was 250 µM (≈ 96 µg/mL). For the same compound, the MIC (Nakaseomyces glabratus [4]) was 500 µM (≈ 192 µg/mL), the MIC (Klebsiella pneumoniae [5]) was > 500 µM and the MIC (Mycobacterium avium [6]) was 125 µM (≈ 48 µg/mL). The MIC (Trichosporon asahii [7]) was 250 µM (≈ 96 µg/mL), the MIC [8] was 31.2 µM (≈ 12 µg/mL) and the MIC (Mycobacterium kansasii [9]) was 16 µM (≈ 6.15 µg/mL). For the same compound, the MIC (Staphylococcus aureus [10]) was 31.2 µM (≈ 12 µg/mL), the MIC (Enterococcus sp. [11]) was > 500 µM and the MIC (Aspergillus fumigatus [12]) was 250 µM (≈ 96 µg/mL). The MIC (Staphylococcus aureus [13]) was 31.2 µM (≈ 12 µg/mL), the MIC [14] was 125 µM (≈ 48 µg/mL) and the MIC (Pseudomonas aeruginosa [15]) was > 500 µM. For the same compound, the MIC (Pichia kudriavzevii [16]) was 500 µM (≈ 192 µg/mL), the MIC (Klebsiella pneumoniae [17]) was > 500 µM and the MIC (Candida tropicalis [18]) was 500 µM (≈ 192 µg/mL). For the same compound, the MIC (Mycobacterium kansasii [19]) was 32 µM (≈ 12.3 µg/mL), the MIC (Enterococcus sp. [20]) was 250 µM (≈ 96 µg/mL) and the MIC (Mycobacterium kansasii [21]) was 62.5 µM (≈ 24 µg/mL). For the same compound, the MIC (Trichosporon asahii [22]) was 500 µM (≈ 192 µg/mL), the MIC (Lichtheimia corymbifera [23]) was 500 µM (≈ 192 µg/mL) and the MIC [24] was 16 µM (≈ 6.15 µg/mL). The MIC (Escherichia coli [25]) was > 500 µM, the MIC (Escherichia coli [26]) was > 500 µM and the MIC (Candida albicans [27]) was 500 µM (≈ 192 µg/mL). For the same compound, the MIC (Lichtheimia corymbifera [28]) was > 500 µM, the MIC (Klebsiella pneumoniae [29]) was > 500 µM and the MIC (Pichia kudriavzevii [30]) was 500 µM (≈ 192 µg/mL). The MIC (Candida tropicalis [31]) was 500 µM (≈ 192 µg/mL), the MIC (Mycobacterium kansasii [32]) was 32 µM (≈ 12.3 µg/mL) and the MIC (Staphylococcus aureus [33]) was 31.2 µM (≈ 12 µg/mL). The MIC [34] was 16 µM (≈ 6.15 µg/mL), the MIC (Klebsiella pneumoniae [35]) was > 500 µM and the MIC (Staphylococcus aureus [36]) was 31.2 µM (≈ 12 µg/mL). For the same compound, the MIC (Nakaseomyces glabratus [37]) was 500 µM (≈ 192 µg/mL), the MIC (Mycobacterium avium [38]) was 125 µM (≈ 48 µg/mL) and the MIC (Mycobacterium kansasii [39]) was 62.5 µM (≈ 24 µg/mL). The MIC [40] was 125 µM (≈ 48 µg/mL), the MIC (Pseudomonas aeruginosa [41]) was > 500 µM and the MIC (Candida albicans [42]) was > 500 µM.
